Published values pooled from the literature.
Compare with care: the assays were run in different laboratories.
Organism: Severe acute respiratory syndrome coronavirus 2

SMILES | effect on | mode | method | cell line | tested at | time | inhibition [%]
CCC(CC)COC(=O)[C@H](C)N[P@](=O)(OC[C@H]1O[C@@](C#N)(c2ccc3c(N)ncnn23)[C@H](O)[C@@H]1O)Oc1ccccc1 | viral replication | – | – | Vero | 1 nM | – | 14.8
CCOC(=O)c1ccc(C#Cc2ccc3c(c2)C(C)(C)CCS3)nc1 | viral replication | inhibitor | – | Vero C1008 | 1 µM | – | 49.9
Oc1c(I)cc(Cl)c2cccnc12 | viral replication | inhibitor | – | Vero C1008 | 30 µM | – | 91.8
CC1=C(C/C=C(\C)CC/C=C(\C)Cc2ccc(F)c3ccccc23)C(=O)c2ccccc2C1=O | viral replication | inhibitor | – | VeroE6/TMPRSS2 | 100 µM | 72 h | 43
Cc1cc(NC(=O)c2cc3c(=O)n4cccc(C)c4nc3n2C)ccc1Br | viral replication | – | – | Vero | 10 nM | – | 8.19
O=C(Nc1ccc(C(F)(F)F)cc1)c1cc(Cl)c(F)cc1O | viral replication | inhibitor | – | Vero C1008 | 1 µM | – | 90
O=C(/C=C/c1ccc(O)c(O)c1/C=C/c1ccc(O)c(O)c1)O[C@H](Cc1ccc(O)c(O)c1)C(=O)O | cytopathic effect | inhibitor | – | Vero C1008 | 3.125 µM | – | 0
CC(C)=CCC[C@](C)(O)[C@H]1CC[C@]2(C)[C@@H]1CC[C@@H]1[C@@]3(C)CCC(=O)C(C)(C)[C@@H]3CC[C@]12C | viral replication | inhibitor | – | Calu-3 | 50 µM | – | 99.5
Cc1ccc(NC(=O)c2cc3c(=O)n4cccc(C)c4nc3n2C)cc1Cl | viral replication | – | – | Vero | 0.1 µM | – | 67.4
NC[C@@H]1O[C@H](O[C@H]2[C@@H](O)[C@H](O[C@@H]3[C@@H](O)[C@H](N)C[C@H](N)[C@H]3O[C@H]3O[C@H](CO)[C@@H](O)[C@H](O)[C@H]3N)O[C@@H]2CO)[C@H](N)[C@@H](O)[C@@H]1O | viral replication | – | – | Vero C1008 | 50 µM | – | 2
CC1=C(C/C=C(\C)CC/C=C(\C)Cc2cccc(C(C)C)c2)C(=O)c2ccccc2C1=O | viral replication | inhibitor | – | VeroE6/TMPRSS2 | 100 µM | 72 h | 48
CCCc1c(C(C)C)cc(C(C)C)c(C(C)O)c1-c1ccc(F)cc1 (centres unmarked) | viral replication | inhibitor | – | Vero C1008 | 1 µM | – | 52.8
Br.CN=c1nc(-c2ccc(OC)c(OC)c2)n(-c2ccc(F)cc2)s1 | viral replication | inhibitor | qPCR | Vero C1008 | 50 µM | 24 h | 35.6
COC(=O)C[C@@H]1OO[C@@](C)(/C(C)=C/C=C/Cc2ccccc2)C[C@H]1C | viral replication | inhibitor | – | Calu-3 | 50 µM | – | 4.15
CCC(CC)COC(=O)[C@H](C)N[P@](=O)(OC[C@H]1O[C@@](C#N)(c2ccc3c(N)ncnn23)[C@H](O)[C@@H]1O)Oc1ccccc1 | viral replication | inhibitor | – | Vero C1008 | 0.8 µM | – | 20
CC(C)=CCc1c(O)ccc(C(=O)/C=C/c2ccc(O)cc2)c1O | cytopathic effect | – | – | Vero C1008 | 25 µM | – | 0
CC(=O)c1cccc(NC(=O)c2cc3c(=O)n4ccccc4nc3n2C)c1 | viral replication | – | – | Vero | 10 µM | – | 96.4
CC1CCC2c3c(c4ccccc4n3Cc3ccccc3)CCN2C1 (centres unmarked) | viral replication | inhibitor | – | Vero C1008 | 1 µM | – | 54.3

SMILES | effect on | mode | method | cell line | tested at | time | inhibition [%]
COc1ccc(C[C@@H]2c3cc(Oc4cc(C[C@@H]5c6cc(O)c(OC)cc6CCN5C)ccc4O)c(OC)cc3CCN2C)cc1 | cytopathic effect | – | – | Vero C1008 | 3.125 µM | – | 0
Cc1cccn2c(=O)c3cc(C(=O)Nc4ccc(N(C)C)cc4)n(C)c3nc12 | viral replication | – | – | Vero | 10 µM | – | 94.2
C=C1C[C@H]2[C@@](C)(C(=O)C(O)=C3C(C)(C)C(=O)CC[C@@]32C)[C@@H]2C(=O)O[C@@](C)(C(=O)OC)C(=O)[C@@]12C | viral replication | inhibitor | – | Calu-3 | 50 µM | – | 82.1
[H]/N=C(/N)SCCCn1cc(C2=C(c3cn(C)c4ccccc34)C(=O)NC2=O)c2ccccc21 | viral replication | – | – | Vero C1008 | 50 µM | – | 15
Cn1c(C(=O)Nc2ccc3c(c2)OCCO3)cc2c(=O)n3ccccc3nc21 | viral replication | – | – | Vero | 1 µM | – | 74.7
CC[C@H](C)[C@@H]1NC(=O)[C@@H](C)NC(=O)[C@H](C(C)C)NC(=O)C[C@H](/C=C/c2ccccc2)OC(=O)[C@H](C(C)C)NC1=O | viral replication | inhibitor | – | Calu-3 | 50 µM | – | 3.01
CC(C)CC(NC(=O)OCc1ccccc1)C(=O)NC(C(=O)NCC(=O)C=[N+]=[N-])C(C)C (centres unmarked) | viral replication | inhibitor | – | Vero C1008 | 1 µM | – | 95.8
COCC(=O)Nc1c(I)c(C(=O)NCC(O)CO)c(I)c(C(=O)N(C)CC(O)CO)c1I (centres unmarked) | viral replication | – | – | Vero C1008 | 50 µM | – | 2
Cn1c(C(=O)Nc2ccc(Cl)cc2)cc2c(=O)n3ccccc3nc21 | viral replication | – | – | Vero | 1 µM | – | 74.7
NS(=O)(=O)c1ccc(N2N=C(C(F)(F)F)CC2c2c[nH]c3cc(Cl)ccc23)cc1 (centres unmarked) | viral replication | inhibitor | – | Vero C1008 | 1 µM | – | 40.9
O=C(Nc1ccccc1F)c1cc2c(=O)n3ccccc3nc2n1Cc1ccccc1 | viral replication | – | – | Vero | 1 µM | – | 92.3
CC1=C(C/C=C(\C)CC/C=C(\C)Cc2ccc(F)cc2)C(=O)c2ccccc2C1=O | viral replication | inhibitor | – | VeroE6/TMPRSS2 | 100 µM | 72 h | 45
O=C(O[C@@H]1Cc2c(O)cc(O)cc2O[C@@H]1c1cc(O)c(O)c(O)c1)c1cc(O)c(O)c(O)c1 | cytopathic effect | inhibitor | – | Vero C1008 | 6.25 µM | – | 0
CC1(C)CCC(C)(C)c2cc(C#Cc3ccc(C(=O)O)cc3)ccc21 | viral replication | inhibitor | – | Vero C1008 | 1 µM | – | 56.1
C[C@@H]1O[C@@H](O[C@H]2[C@H](O[C@H]3CC[C@]4(C)[C@H]5CC=C6[C@@H]7CC(C)(C)CC[C@]7(C(=O)OCc7ccccc7)CC[C@@]6(C)[C@]5(C)CC[C@H]4C3(C)C)O[C@H](CO)[C@@H](O[C@@H]3O[C@@H](C)[C@H](O)[C@@H](O)[C@H]3O)[C@@H]2O)[C@H](O)[C@H](O)[C@H]1O | viral replication | – | – | 293T/ACE2 | 20 µM | – | 83.6
CC1=C(/C=C/C(C)=C/C=C/C(C)=C/C(=O)O)C(C)(C)CCC1 | viral replication | inhibitor | – | Vero C1008 | 1 µM | – | 42.1
C=C[C@@](C)(/C=C/c1ccc(O)cc1)CCC=C(C)C | cytopathic effect | – | – | Vero C1008 | 50 µM | – | 0
